Experimental data: ChEMBL document CHEMBL1135626, “Imidazole inhibitors of cytokine release: probing substituents in the 2 position” (J Med Chem, 2002)

How the values were obtained:
[1] = Inhibition of the release of tumor necrosis factor alpha from peripheral blood mononuclear cells; type: functional; details: Homo sapiens
Summary of the method: (§1)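 PBMC isolated from healthy donor blood by density gradient centrifugation, ~10⁶ cells/mL, preincubated 15 min (37 °C, 5% CO2) with compounds in DMSO (1% final), then LPS 1µg/mL (E. coli 026:B6) for 4 h. Supernatant IL-1β and TNF-α by ELISA after ice stop and centrifugation. IC50 from semilog plot of % reduction vs control, 10^-4–10^-8 M; at least duplicate.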

[2] = Inhibition of the release of interleukin-1-beta from peripheral blood mononuclear cells; type: functional; details: Homo sapiens; summary of the method: as §1
[3] = target: Mitogen-activated protein kinase 14 (Homo sapiens, UniProt Q16539); assay: Inhibition of Mitogen-activated protein kinase p38 (P38 MAPK)
[4] = organism: Homo sapiens; assay: Ability to inhibit the release of tumor necrosis factor alpha (TNF-alpha) from whole blood; type: functional
Summary of the method: (§2)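 Human whole blood preincubated 15 min (37 °C, 5% CO2) with compounds in Cremophor EL/ethanol 70:30 (1% final), then stimulated 4 h with 1µg/mL LPS (E. coli 026:B6). Reaction stopped on ice, samples centrifuged, supernatant IL-1β and TNF-α measured by ELISA. IC50 read from semilog plot of % reduction vs control over 10^-4–10^-8 M; at least duplicate.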

[5] = organism: Homo sapiens; assay: Ability to inhibit the release of interleukin-1-beta (IL-1 beta) from whole blood; type: functional; summary of the method: as §2

Chain of Mitogen-activated protein kinase 14 (Q16539 whole entry): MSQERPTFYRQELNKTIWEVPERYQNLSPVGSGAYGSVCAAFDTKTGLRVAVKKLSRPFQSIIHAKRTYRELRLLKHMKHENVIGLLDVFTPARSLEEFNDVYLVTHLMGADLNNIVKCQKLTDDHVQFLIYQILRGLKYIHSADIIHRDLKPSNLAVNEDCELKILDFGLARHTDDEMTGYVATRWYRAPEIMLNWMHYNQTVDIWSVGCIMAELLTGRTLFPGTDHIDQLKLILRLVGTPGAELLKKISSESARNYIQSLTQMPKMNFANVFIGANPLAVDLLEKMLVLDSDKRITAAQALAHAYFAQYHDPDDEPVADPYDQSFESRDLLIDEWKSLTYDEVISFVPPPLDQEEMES

Structure (SMILES)	IC50 [1] [µM]	IC50 [2] [µM]	IC50 [3] [µM]	IC50 [4] [µM]	IC50 [5] [µM]
C[S+]([O-])c1ccc(CSc2nc(-c3ccc(F)cc3)c(-c3ccncc3)[nH]2)cc1 (configuration not stated)	1.1	0.38	4	20.3	2.78
CSc1nc(-c2ccncc2)c(-c2ccc(F)cc2)[nH]1	0.9	0.044	0.63	4.2	1.2
CS(=O)(=O)c1ccc(CSc2nc(-c3ccc(Cl)cc3)c(-c3ccncc3)[nH]2)cc1	6.1	0.32			
CSc1ccc(CSc2nc(-c3ccc(Br)cc3)c(-c3ccncc3)[nH]2)cc1	12.9	2.4			
C[S+]([O-])c1cc(Cl)cc(CSc2nc(-c3ccc(F)cc3)c(-c3ccncc3)[nH]2)c1O (configuration not stated)	28	4.4			
C[S+]([O-])c1ccc(CSc2nc(-c3ccc(F)cc3)c(-c3cccnc3)[nH]2)cc1 (configuration not stated)	> 100	98			
C[S+]([O-])c1ccc(O)c(CSc2nc(-c3ccc(F)cc3)c(-c3ccncc3)[nH]2)c1 (configuration not stated)	5.8	1		103	13
CSc1ccc(CSc2nc(-c3ccc(Cl)cc3)c(-c3ccncc3)[nH]2)cc1	14	2.2			
Fc1ccc(-c2[nH]c(SCc3ccccc3)nc2-c2ccncc2)cc1	3.5	0.3	35		
C[S+]([O-])c1cc(CSc2nc(-c3ccncc3)c(-c3ccc(F)cc3)[nH]2)ccc1O (configuration not stated)	5	2.3	3.4	9	12.1
CSc1cc(CSc2nc(-c3ccncc3)c(-c3ccc(F)cc3)[nH]2)ccc1O	1.1	0.28	3.8		
CSc1cc(Cl)cc(CSc2nc(-c3ccc(F)cc3)c(-c3ccncc3)[nH]2)c1O	13.3	0.64			
Oc1cccc(CSc2nc(-c3ccc(F)cc3)c(-c3ccncc3)[nH]2)c1	5.4	0.31			
Oc1ccc(CSc2nc(-c3ccncc3)c(-c3ccc(F)cc3)[nH]2)cc1	6.8	0.37	5.7		
N#CCSc1nc(-c2ccncc2)c(-c2ccc(F)cc2)[nH]1	2.3	< 0.1			
CS(=O)(=O)c1ccc(CSc2nc(-c3ccccc3)c(-c3ccncc3)[nH]2)cc1	8	1.7			
C[S+]([O-])c1cccc(CSc2nc(-c3ccncc3)c(-c3ccc(F)cc3)[nH]2)c1 (configuration not stated)	23.5	1	2.1	33.5	4.1
C[S+]([O-])c1ccc(CSc2nc(-c3ccccc3)c(-c3ccncc3)[nH]2)cc1 (configuration not stated)	4.3	0.84	12		
CS(=O)(=O)c1ccc(CSc2nc(-c3ccc(F)cc3)c(-c3ccncc3)[nH]2)cc1	2.5	0.33		28.8	2.9

Structure (SMILES)	IC50 [1] [µM]	IC50 [2] [µM]	IC50 [3] [µM]	IC50 [4] [µM]	IC50 [5] [µM]
Fc1ccc(-c2[nH]c(SCCc3ccccc3)nc2-c2ccncc2)cc1	23.5	0.64			
Fc1ccc(-c2[nH]c(SCC3CCCCC3)nc2-c2ccncc2)cc1	33.8	0.24			
Fc1ccc(-c2[nH]c(SCc3cccc4ccccc34)nc2-c2ccncc2)cc1	8.8	0.82			
CSc1ccccc1CSc1nc(-c2ccc(F)cc2)c(-c2ccncc2)[nH]1	18.3	6.7			
CSc1ccc(O)c(CSc2nc(-c3ccc(F)cc3)c(-c3ccncc3)[nH]2)c1	5.1	0.74			
Fc1ccc(-c2[nH]c(SCCCc3ccccc3)nc2-c2ccncc2)cc1	16	0.47			
CSc1ccc(CSc2nc(-c3ccc(F)cc3)c(-c3ccncc3)[nH]2)cc1	4.9	0.67			
Fc1ccc(-c2[nH]c(/C=C/c3ccccc3)nc2-c2ccncc2)cc1	6.5	0.13			
C[S+]([O-])c1ccc(CCSc2nc(-c3ccncc3)c(-c3ccc(F)cc3)[nH]2)cc1 (configuration not stated)	7.3	0.5	1.5		
CSc1ccc(CSc2nc(-c3ccccc3)c(-c3ccncc3)[nH]2)cc1	17.1	72.5			
C[S+]([O-])c1ccc(CSc2nc(-c3ccc(Br)cc3)c(-c3ccncc3)[nH]2)cc1 (configuration not stated)	7.8	0.82	3.8		
CSc1cccc(CSc2nc(-c3ccncc3)c(-c3ccc(F)cc3)[nH]2)c1	12	0.55	2.3		
C[S+]([O-])c1ccc(CSc2nc(-c3ccc(Cl)cc3)c(-c3ccncc3)[nH]2)cc1 (configuration not stated)	3.1	0.32	1.4		
CS(=O)(=O)c1ccc(CSc2nc(-c3ccc(Br)cc3)c(-c3ccncc3)[nH]2)cc1	7.3	0.64			
C[S+]([O-])c1ccccc1CSc1nc(-c2ccc(F)cc2)c(-c2ccncc2)[nH]1 (configuration not stated)	15	0.9		47.5	4
C[S+]([O-])c1ccc(CCCSc2nc(-c3ccc(F)cc3)c(-c3ccncc3)[nH]2)cc1 (configuration not stated)	3.6	0.18	0.75		
Oc1ccccc1CSc1nc(-c2ccc(F)cc2)c(-c2ccncc2)[nH]1	24.8	0.44			
Fc1ccc(-c2[nH]c(CCc3ccccc3)nc2-c2ccncc2)cc1	5.4	0.14	0.69		
